Bioassay records as filed in PubChem BioAssay.
KCNQ1 pot: potentiates or activates the human KCNQ1 potassium channel; P51787; AID 2648; 310,000 compounds, 0.35% hits; B-score at 10 µM; CHO-K1 KCNQ1, thallium flux FluxOR fluorescence; active compounds read high;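 active means fluorescence ratio B-score, a plate-corrected score, at least three library SD, with initial intensity B-score within 5 SD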
Target sequence (P51787 whole entry, looked up): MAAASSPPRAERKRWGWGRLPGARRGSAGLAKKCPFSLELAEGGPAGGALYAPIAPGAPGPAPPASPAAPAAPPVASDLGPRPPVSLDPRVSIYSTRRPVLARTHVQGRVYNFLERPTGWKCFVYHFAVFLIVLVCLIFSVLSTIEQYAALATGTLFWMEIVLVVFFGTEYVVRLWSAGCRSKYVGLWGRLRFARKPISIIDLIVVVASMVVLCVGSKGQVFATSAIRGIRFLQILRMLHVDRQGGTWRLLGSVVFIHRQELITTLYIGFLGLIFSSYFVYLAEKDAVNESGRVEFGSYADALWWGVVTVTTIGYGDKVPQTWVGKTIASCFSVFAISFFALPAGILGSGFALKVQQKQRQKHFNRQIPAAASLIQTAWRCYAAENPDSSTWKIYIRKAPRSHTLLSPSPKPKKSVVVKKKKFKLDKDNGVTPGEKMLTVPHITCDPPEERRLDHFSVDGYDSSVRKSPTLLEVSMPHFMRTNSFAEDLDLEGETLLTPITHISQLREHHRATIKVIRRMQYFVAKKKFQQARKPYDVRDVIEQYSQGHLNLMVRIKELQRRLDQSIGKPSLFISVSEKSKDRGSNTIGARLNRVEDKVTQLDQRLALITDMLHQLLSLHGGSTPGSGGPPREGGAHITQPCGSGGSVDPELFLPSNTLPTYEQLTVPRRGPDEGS
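Doses: Single concentration per compound, DMSO matched to controls | Test system: KCNQ1-transfected CHO-K1 cells | Timing: 90 min dye loading and 20 min compound exposure, both at room temperature | Measured by: Kinetic FluxOR thallium fluorescence, 10-s 1-Hz baseline, 110-s post-stimulus read | Medium: Assay buffer with matched DMSO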
Kir21 inh: blocks the mouse Kir2.1 inward-rectifier potassium channel. P35561. HEK293-Kir2.1, FluxOR thallium flux fluorescence; active compounds read low. B-score at 10 µM. 310,000 compounds, 0.85% hits;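 active means fluorescence ratio B-score at or below minus 3 SD of library scores, with starting-brightness B-score within 2 SD, cut at about -4.2 in these data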;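 further: channel flux triggered by added potassium and thallium sulfate stimulus; B-score of peak minus minimum fluorescence over baseline after thallium stimulus; more negative B-score means stronger Kir2.1 block with less thallium influx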
KCNK9 block: inhibitors of human KCNK9 two-pore domain potassium channel; 310,000 compounds, 1.2% hits; B-score at 10 µM; HEK293 KCNK9, FluxOR thallium flux fluorescence; active compounds read low; Q9NPC2; AID 488922;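 active means ratio B-score over 3 SD below the library mean, with starting fluorescence within 5 SD of its mean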;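 further: negative B-score means less thallium flux so channel inhibition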
KCNQ1 inh: blocks the human KCNQ1 potassium channel; P51787; CHO-K1 KCNQ1, FluxOR thallium flux fluorescence; active compounds read high; B-score at 10 µM; 310,000 compounds, 1.3% hits; AID 2642;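 active means compounds whose thallium flux B-score, printed positive for inhibition, exceeds three library SD while starting fluorescence stays within three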;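 further: channel opened by potassium depolarization with thallium stimulus after 20 min compound exposure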
KCNK3 inh: human KCNK3 channel inhibition, primary screen. B-score at 10 µM. AID 602410. 340,000 compounds, 0.84% hits. CHO-KCNK3 thallium flux, FluxOR fluorescence; active compounds read low. O14649;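 active means B-score under library mean minus 4 SD, starting fluorescence ratio at most library mean plus 5 SD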;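 further: more negative B-score means stronger inhibition of thallium flux through KCNK3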
hERG rescue: compounds protecting human hERG from proarrhythmic drug block; AID 1511; Q12809; activation (rescue from dofetilide block), less the hit threshold, % at 10 µM; CHO-hERG, FluxOR thallium flux, dofetilide IC70 present; 310,000 compounds, 0.51% hits;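 active means activation above the mean of controls blocked by dofetilide plus 5 SD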;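 further: thallium influx through hERG after potassium depolarization seen as dye fluorescence rise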
An asterisk follows results filed as active; i = inactive; . = no result given. This is a sample that favours compounds with a hit; in the whole collection about 3.7% have one here.

SMILES	KCNQ1 pot	Kir21 inh	KCNK9 block	KCNQ1 inh	KCNK3 inh	hERG rescue
COc1cc(CNCc2cccc3ccccc23)cc(OC)c1	i	-4.7*	i	i	i	-7.3
CSCCC(NC(=O)c1ccccc1Br)C(=O)N1CCCC(C(F)(F)F)C1 (centres undefined)	i	-0.64	i	i	i	-16.3
COc1ccc(N2CCN(S(=O)(=O)c3ccc4c(c3)CCCC4)CC2)c([N+](=O)[O-])c1	i	1.15	i	7*	i	-13.7
COC(=O)CN(c1nc(C)c(Br)c(OC)n1)S(=O)(=O)c1ccccc1	i	-5.45*	i	i	i	-9.0
NS(=O)(=O)c1ccc(CNC(=S)NC2CCCCC2)cc1	i	0.12	i	i	i	-7.2
Cc1ccc(C)c(S(=O)(=O)c2c(C)cc(C)[nH]c2=O)c1	i	-0.47	i	i	i	-4.9
O=C(CCc1nnc(CCCCc2ccccc2)o1)N1CCCCC1CCO (centres undefined)	i	0.02	i	i	i	-7.9
COc1cc(C(=O)N/N=C/c2ccc(OC(=O)c3ccccc3Cl)c(OC)c2)ccc1O	i	0.1	i	6*	i	-18.0
O=C(Nc1ccnn1C1CCN(C(=O)c2cc(Cl)ccc2F)CC1)C1CCOC1 (centres undefined)	i	1.53	i	i	i	-6.7
O=C(c1ccccc1Cl)N1CCN(Cc2ccc3c(c2)OCO3)CC1	i	-0.02	-7.01*	i	i	-7.5
CCOC(=O)c1sc(NC(=O)CSc2nnc(C)s2)c(C(=O)OCC)c1C	i	0.24	-6.77*	i	i	-6.8
COc1ccc(NCc2nnc(SCC(=O)Nc3ccccc3)n2C)cc1	i	-0.89	i	i	i	-6.5
Cc1ccc(C)c2c1[nH]c1ccc([N+](=O)[O-])cc12	i	-0.47	i	8*	i	-6.5
CCOc1cc(CNCCO)cc(Br)c1OCc1ccc(Cl)cc1Cl	i	-13*	-7.8*	i	i	-16.9
Clc1ccc2[nH]c3c(NCCN4CCOCC4)ncnc3c2c1	i	-1.15	i	i	i	-16.8
COc1ccc(OCC2CCCN(Cc3nc(CC4CC4)no3)C2)cc1 (centres undefined)	i	0.15	i	i	i	-4.4
CN1CCN(CCCNC(=O)c2ccc(/C=C3\Sc4ccccc4N(Cc4ccc(F)cc4)C3=O)cc2)CC1	i	-0.43	i	6*	i	-41.5
O=C(N/N=C/c1sc(N2CCOCC2)nc1-c1ccccc1)c1cccc(S(=O)(=O)N2CCCC2)c1	i	-0.5	i	6*	i	-9.1
O=C(CSc1ccccc1)Nc1ccc2c(c1)C(=O)NC2=O	i	-0.59	i	i	i	-5.9
COc1cccc(CC2(CO)CCCN(Cc3cc4ccccc4[nH]3)C2)c1 (centres undefined)	i	-4.24*	i	i	i	-13.1
CC(Sc1nc2ccccc2s1)C(=O)NC1CCCc2ccccc21 (centres undefined)	i	-5.84*	i	i	i	-10.8
CN(/C=C/C(=C\C=[N+](C)c1ccccc1)OCCCS(=O)(=O)[O-])c1ccccc1	i	-4.57	i	6*	i	-19.1
Oc1ccccc1N=N/C(=N/Nc1ccccc1O)c1ccccc1	i	0.03	i	i	i	-8.0
O=C(NC(=S)Nc1nc(-c2ccc([N+](=O)[O-])cc2)cs1)c1ccco1	21*	-0.09	i	i	i	15.2*
COCCN(CCOC)Cc1c(O)ccc2c1O/C(=C\c1ccco1)C2=O	i	-9.28	i	11*	i	-26.1
SMILES	KCNQ1 pot	Kir21 inh	KCNK9 block	KCNQ1 inh	KCNK3 inh	hERG rescue
Cc1[nH]c(C)c(S(=O)(=O)NCc2ccc(F)cc2)c1C(=O)N1CCCC1	i	-0.14	i	i	i	-7.4
c1ccc(-c2c(-c3ccccc3)n(Cc3ccco3)c3ncnc(NCCCn4ccnc4)c23)cc1	i	-2.94	i	12*	i	-26.2
Cc1cccc2sc(N(CCCN(C)C)C(=O)c3sc4ccccc4c3Cl)nc12	.	.	.	.	i	.
C=CCOc1c(Br)cc(/C=N/O)cc1OCC	i	-6.02*	i	i	i	-6.2
CCCNC(=O)c1nnsc1S(=O)(=O)c1ccc(Cl)cc1	.	.	.	.	-9.13*	.
CCS(=O)(=O)c1ccc2c(c1)N(S(C)(=O)=O)CC(C(=O)NN)O2 (centres undefined)	i	-1.15	i	i	i	-9.5
Cc1cccc(C(=O)OC(C)CN2C(C)CCCC2C)c1 (centres undefined)	i	-0.25	i	i	i	-6.6
C/C(=N\NC(=O)C1COc2ccccc2O1)c1ccc(N2CCOCC2)cc1 (centres undefined)	30*	0.04	i	i	i	5.6*
NC1=NC(c2ccc(F)cc2)n2c(nc3ccccc32)N1 (centres undefined)	i	-1.57	i	i	i	-7.6
O=C(NN1CCOCC1)c1cc(-c2ccc(Cl)c(Cl)c2)nc2ccccc12	i	0.01	i	i	i	-11.3
CC(C)CNC(=O)c1ccc2c(c1)C(=O)N(Cc1ccco1)C2=O	i	0.5	i	i	i	-2.3
COc1ccc(C2c3ccc4ccccc4c3Oc3ncn(CCO)c(=N)c32)cc1OC (centres undefined)	i	-1.75	i	i	i	-10.4
N=c1c2c(ncn1CCCO)Oc1c(ccc3ccccc13)C2c1ccccc1 (centres undefined)	i	-3.72	i	i	i	-17.7
COc1ccc(Cn2c(C)nc3ccc([N+](=O)[O-])cc3c2=O)cc1	i	0.02	i	i	i	-4.6
COc1ccccc1CNC(=S)Nc1ccc(F)cc1	i	-4.67*	i	i	i	-1.9
COc1ccc(/C(C)=N/NC(=O)c2ccccc2OCc2ccccc2)c(OC)c1	i	1.34	i	i	i	-3.3
O=C(Nc1ccc(Cl)c(Cl)c1)Nc1ccc(Br)cc1F	i	-0.41	i	7*	i	-28.6
O=[N+]([O-])c1ccc(N/N=C2\CC3CC=CC23)c([N+](=O)[O-])c1 (centres undefined)	i	1.91	i	9*	i	-15.4
COc1ccc(/C=C2/CSC/C(=C/c3ccc(OC)c(OC)c3)C2=O)cc1OC	.	.	.	.	i	.
Cc1cc(C)n(-c2ncnc3ccccc23)n1	i	0.66	i	i	i	-6.7
Clc1ccc(/C=N/c2c(-c3ccco3)nc3ccccn23)cc1	i	0.18	i	i	i	-7.3
O=C(N/N=C\c1cc([N+](=O)[O-])ccc1N1CCCC1)c1ccccn1	i	0.38	i	i	i	-4.8
Oc1ccc(Br)cc1-c1n[nH]c(=S)n1Cc1ccccc1	11*	-3.51	i	i	i	5.9*
